High-throughput results deposited in PubChem BioAssay by several laboratories.
Most compounds without a hit are left out; they make up all but 1.7% or so of the library.
EP2 modulator – modulators of human EP2 prostaglandin E2 receptor | P43116 | EP2-expressing cells, cAMP HTRF FRET, PGE2 co-stimulation | induction, % at 25 µM | hit rate 0.83% among 260,000;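 active = compounds whose cAMP rise, as percent of the full-agonist control response, exceeds 60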;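 note: rat C6 glioma line stably carrying human EP2 under a CMV promoter; the protocol text gives 20 µM as final concentration; 100% = response of wells given 1 µM PGE2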
Target sequence (P43116 whole entry, looked up): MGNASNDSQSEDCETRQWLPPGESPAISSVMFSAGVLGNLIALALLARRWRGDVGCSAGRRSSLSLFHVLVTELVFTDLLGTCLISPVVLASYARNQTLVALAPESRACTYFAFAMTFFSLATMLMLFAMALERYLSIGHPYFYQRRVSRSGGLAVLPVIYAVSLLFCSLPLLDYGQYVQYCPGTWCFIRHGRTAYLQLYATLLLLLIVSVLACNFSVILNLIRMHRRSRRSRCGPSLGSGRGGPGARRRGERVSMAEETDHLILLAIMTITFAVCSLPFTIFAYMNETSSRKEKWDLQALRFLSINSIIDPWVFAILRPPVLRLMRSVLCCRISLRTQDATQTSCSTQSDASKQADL
Dynein transport – blocks dynein driven cargo transport along microtubules | z-score, hits read low | 3617.4 mouse cells, GR-EGFP nuclear translocation imaging; test concentration mostly 20 µM; stimulated with dexamethasone, 1 µM; hits give low values | hit rate 0.47% among 220,000;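 active = plate z-score of nuclear minus cytoplasmic receptor signal below a set negative limit, without overly bright fluorescence or cell loss, cut at about -3.5 in these data, passing the limit was not always enough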;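 note: z-score of nuclear minus cytoplasmic ring GR-EGFP intensity difference per well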
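Medium: Induction medium lacking tetracycline, stripped serum | Probe or stimulus: 1.0 µM final dexamethasone stimulus | Schedule: 48 h induction, then 1 h compound, then 30 min agonist, 37 °C | Signal: Automated 10x imaging of fixed Hoechst-stained cells | Evaluation: Per-cell GR-EGFP intensity, nucleus versus surrounding cytoplasmic ring, well-averaged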
EP2 antag – EP2 receptor (human) inhibition. AID 1422. P43116. inhibition, % at 25 µM. C6 glioma cells expressing human EP2, cAMP TR-FRET; cells stimulated with saturating PGE2. hit rate 0.52% among 260,000;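 active = percent inhibition above 40 after rounding to a whole number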;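 note: rat C6 glioma host cells with rolipram phosphodiesterase inhibitor present; the protocol text gives 20 µM as final concentration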
Hsp70 act – Hsp70 transcriptional activation, primary screen. AID 1203. HeLa Hsp70 promoter luciferase reporter, luminescence; scaled: vehicle 0, proteasome-inhibitor control 100%. hit rate 0.04% among 200,000. activation, % at 10 µM;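 active = activation above the mean across all tested compounds plus 3 SD, cutoff set per campaign, cut at about 5.5% in these data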;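 note: 100% = MG132 at 30 µM as the positive control and 0% = DMSO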
Starred values were filed as active, the others as inactive; x = not tested or not shown; ! = repeats disagree.

SMILES	EP2 modulator	Dynein transport	EP2 antag	Hsp70 act
Oc1ccc2ccccc2c1CN(Cc1c(O)ccc2ccccc12)C1CCCCC1	-12	x	55*	x
CC(C)C(=O)c1cc2c(cc1NC(=O)c1cccs1)OCCO2	65*	0.47	2	0
COc1ccc(CCN(C)C(=O)C2CCN(Cc3ccc(F)cc3)CC2)cc1OC	-36	x	25	x
COC(=O)N/N=C\c1cccc(OC(=O)c2cccs2)c1	-17	-1.1	5	0
CCn1cncc1CN(Cc1ccc(OC)c(OC)c1)CC1CCCO1 (configuration not stated)	-29	x	6	x
Cc1ccc(C)c(N2CCN(Cc3nnnn3C3CCCCC3)CC2)c1	61*!	-0.5	9	0
Cc1[nH]c2ccccc2c1-c1cc(-c2cc(-c3c(C)[nH]c4ccccc34)nc(N)n2)nc(N)n1	1	x	42*	x
CS(=O)(=O)N(CC(=O)Nc1cccc(Cl)c1)c1ccc2c(c1)OCO2	-50	x	7	x
Cc1nc(SCc2c(F)cccc2Cl)c2c(=O)n(C)c(=O)n(C)c2n1	62*	-0.14	8	0
Nc1ccccc1N=Nc1c(S(=O)(=O)O)cc2cc(S(=O)(=O)O)cc(O)c2c1O	32	x	37	x
COc1cc(/C=N/NC(=O)c2ccc(COc3ccccc3Cl)o2)cc(Br)c1O	-68	-0.59	75*	0
CC1(C)Cc2c(C#N)c(N)sc(=S)c2CO1	24	0.051	37	0
CN(C)Cc1cc(C(F)(F)F)ccc1C(O)(c1ccccc1)c1ccccc1	-18	x	46*	x
Cc1ccc(Cn2nnc3c(=O)[nH]c(C4CCCN(S(C)(=O)=O)C4)nc32)cc1 (configuration not stated)	-16	x	17	x
CCc1cc2ccccc2nc1SCC(=O)Nc1ccccc1	45	x	12	x
Cc1noc(C)c1COC(=O)COc1cccc2c1OC(C)(C)C2	65*	0.13	10	0
O=C(Nc1nnc(-c2cccs2)s1)c1ccco1	4	x	44*	x
CCOc1ccc2[nH]c(=O)c(CN(Cc3cccs3)C(CC)c3nnnn3C(C)(C)CC)cc2c1 (configuration not stated)	56	0.27	6	0
COc1ccc(C2C(C#N)=C(N)SC(N)=C2C#N)c2ccccc12	-8	x	22	x
CCC1=C(OC(=O)N(CC)CC)N2C(=O)OC(=NCc3ccccc3)[C@]2(C)[C@H]2C1=CC[C@H]1C(=O)N(c3ccccc3)C(=O)[C@H]12	4	-0.87	12	x
Cc1ccc2nc(C3CCN(C(=O)C4CC4)CC3)[nH]c2c1	12	x	20	x
CCN(Cc1ccccc1)C(c1cc2cc(C)ccc2[nH]c1=O)c1nnnn1CCOC (configuration not stated)	27	0.2	12	0
O=C(NC1CCCCC1)c1sc2cc(Cl)ccc2c1Cl	13	x	12	x
Fc1cccc(F)c1C(Nc1nncs1)Nc1nncs1	32	x	46*	x
CC1CCCCN1CCNC(=O)C1CCN(S(=O)(=O)N2CCCCC2)CC1 (configuration not stated)	17	-0.92	120*	0
SMILES	EP2 modulator	Dynein transport	EP2 antag	Hsp70 act
COc1cccc(Cn2c(-c3nonc3N)nc3ccccc32)c1	64*	-0.49	3	0
CCO[P@]1(=O)OC[C@@H]2O[C@H](n3cnc4c(N)ncnc43)[C@H](O)[C@H]2O1	101*	x	4	x
Cc1sc2nc(C3CC3)n(C3CCN(CC(=O)NC(C)C)CC3)c(=O)c2c1C	-33	x	7	x
O=c1[nH]c(=S)n(-c2ccccc2F)c(O)c1/C=C1\C=Nc2ccccc21	-99	x	116*	x
CCOC(=O)CSc1ccc(-c2nc3cc(C)c(C)cc3[nH]2)cn1	-62	0.12	57*!	0
COC(=O)c1cc(-c2ccc(N(C)C)cc2)no1	-75	x	16	x
OCCSc1nc(-c2ccccc2)nc2ccc(F)cc12	70*!	0.43	12	0
CC(C)(C)c1cc(NCc2ccccn2)n2ncc(-c3ccccc3)c2n1	62*	-0.013	5	x
CCOC(=O)c1sc2nccc(N(C)C)c2c1N=CNOC	11	-0.52	18	0
CCc1cc2cccc(C)c2nc1SCC(=O)N1CCOCC1	7	x	9	x
CC(C)N(CCC(=O)c1ccc2ccccc2c1)Cc1ccccc1	-11	x	76*	x
Cc1ccc(N=Nc2c(O)c(S(=O)(=O)O)cc3cc(S(=O)(=O)O)ccc23)c(C)c1	10	x	42*	x
COc1cccc2[nH]c3c(N4CCC(C(N)=O)CC4)ncnc3c12	33	-1.4	22	0
CC(=O)c1cccc(Nc2nc(-c3ccc(O)cc3O)cs2)c1	-136	x	70*	x
C[C@H]1CCC/C=C\[C@@H]2C[C@H](OC(=O)CN(C)C)C[C@H]2[C@@H](O)/C=C\C(=O)O1	-1	x	46*	x
Nc1sc2c(c1C(=O)c1ccc(Br)cc1)CCC2	78*	x	9	x
Cc1nc2ccccn2c1C(=O)Nc1cccc(O)c1	-45	x	6	x
CN(C)CCC[C@@H]1c2ccccc2Oc2ccc(C(F)(F)F)cc21	-32	x	58*	x
O=C(COc1cccc(NC(=O)c2ccccc2)c1)c1ccccc1	-85	-0.48	2	0
Cc1ccc2nc(C)cc(NCCNS(=O)(=O)c3cn(C)nc3C)c2c1	-21	x	4	x
Cc1cc(C)c(NS(=O)(=O)c2cccs2)c(C)c1	60	x	16	x
CCN(CC)C(=O)Cn1nc2c3ccccc3nc(C(C)(C)C)n2c1=O	-8	x	7	x
COc1ccc(CNc2ncnc3c2[nH]c2ccccc23)cc1	-36	-0.77	60*	x
FC(F)(F)c1cc(CCN2C(=S)NC[C@@H]2c2ccccc2)cc(C(F)(F)F)c1	17	-0.085	9	x
COc1ccc(CNc2ncnc3c2[nH]c2cc(OC)c(OC)cc23)cc1	-36	-0.19	54*	x
SMILES	EP2 modulator	Dynein transport	EP2 antag	Hsp70 act
C=CCOc1ccc(Cl)cc1CNC1CCCC1	62*	-1	5	0
CO[C@@H]1/C=C\O[C@]2(C)Oc3c(C)c(O)c4c(O)c(c(CN5CCN(C)CC5)c(O)c4c3C2=O)NC(=O)C(C)=C/C=C\[C@@H](C)[C@@H](O)[C@H](C)[C@@H](O)[C@H](C)[C@H](OC(C)=O)[C@@H]1C	28	x	40*	x
C=CCc1cc(C)ccc1OCCCC(C(=O)OCC)C(=O)OCC	61*	-0.91	7	0
CCSc1nc(-c2cccs2)nc2ccccc12	64*	-0.18	5	0
CN1[C@@H](C(=O)NCc2ccccn2)C[C@@H](c2cccs2)NS1(=O)=O	85*	x	x	x
Cc1ccc2cc(CN(Cc3ccco3)C(=S)Nc3ccccc3)c(=O)[nH]c2c1C	-39	x	7	x
CCc1ccc(C2C(C(C)=O)=C(O)C(=O)N2CC(=O)OC)cc1 (configuration not stated)	2	x	17	x
CC(C)C(=O)NC(c1ccccc1)c1cc([N+](=O)[O-])c2cccnc2c1O (configuration not stated)	28	-0.077	10	0
COc1cc(C(=O)Nc2nnc(Cc3ccc(Cl)cc3)s2)cc(OC)c1OC	-12	x	8	x
COC(=O)c1cc(-c2ccc(C(c3c(C)[nH][nH]c3=O)c3c(C)[nH][nH]c3=O)o2)ccc1Cl	-72	x	40*	x
